In ChEMBL document CHEMBL1123568 (J Med Chem, 1987) one finds MIC data, which are given here for 3 compounds.

SMILES strings stand for the structures. Converted amounts (≈) assume the structure as drawn. A value given as a limit tells only on which side of the number the result lay.

What all share (format): functional
The subject of one test is Acinetobacter. Description: Antimicrobial activity against the acinetobacter sp. CMX 669 by 2-fold agar dilution method using brain-heart infusion agar. In general terms: In agar dilution the substance is mixed into plates at graded concentrations.
Test [1] has as its system Escherichia coli. Put plainly: Antimicrobial activity against the Escherichia coli H560 by 2-fold agar dilution method using brain-heart infusion agar. In a few lines:
(§1)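 Read-out is the MIC, found by twofold agar dilution in brain-heart infusion agar. Strains were Escherichia coli H560, Staphylococcus aureus 45 and Staphylococcus aureus ATCC 6538 P.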

Test [2] deals with Escherichia coli. Description: Antimicrobial activity against the Escherichia coli JUHL by 2-fold agar dilution method using brain-heart infusion agar.
In a further test the test system is Klebsiella aerogenes. Description: Antimicrobial activity against the enterobacter aerogenes ATCC 13048 by 2-fold agar dilution method using brain-heart infusion agar. The following applies: ATCC 13048, Brain.
A further test concerns Klebsiella pneumoniae. Description: Antimicrobial activity against the klebsiella pneumoniae 8045 by 2-fold agar dilution method using brain-heart infusion agar.
The next test has as its system Micrococcus luteus. Description: Antimicrobial activity against the micrococcus luteus 9341 by 2-fold agar dilution method using brain-heart infusion agar.
Test [3] deals with Pseudomonas aeruginosa. Description: Antimicrobial activity against the Pseudomonas aeruginosa K 799/61 by 2-fold agar dilution method using brain-heart infusion agar.
Test [4] concerns Pseudomonas aeruginosa. Description: Antimicrobial activity against the Pseudomonas aeruginosa K 799/WT by 2-fold agar dilution method using brain-heart infusion agar.
For another test, the system named is Enterococcus faecium. Put plainly: Antimicrobial activity against the faecium ATCC 8043 by 2-fold agar dilution method using brain-heart infusion agar. The settings on record: ATCC 8043, Brain.
Test [5] concerns Staphylococcus aureus. Description: Antimicrobial activity against the Staphylococcus aureus 45 by 2-fold agar dilution method using brain-heart infusion agar. In a few lines:
as §1

Test [6] concerns Staphylococcus aureus. Description: Antimicrobial activity against the Staphylococcus aureus ATCC 6538 P by 2-fold agar dilution method using brain-heart infusion agar. The settings on record: ATCC 6538, Brain. In a few lines:
as §1

Test [7] relates to Staphylococcus epidermidis. Put plainly: Antimicrobial activity against the Staphylococcus epidermis 3519 by 2-fold agar dilution method using brain-heart infusion agar.
Test [8] relates to Streptococcus pyogenes. Put plainly: Antimicrobial activity against the streptococcus pyogenes 2548 by 2-fold agar dilution method using brain-heart infusion agar.
The next test deals with Streptococcus agalactiae. Description: Antimicrobial activity against the streptococcus agalactiae CMX 508 by 2-fold agar dilution method using brain-heart infusion agar.
In a further test the test system is Streptococcus equinus. Description: Antimicrobial activity against the streptococcus bovis A 5169 by 2-fold agar dilution method using brain-heart infusion agar.
Test [9] has as its system Streptococcus pyogenes. Put plainly: Antimicrobial activity against the streptococcus pyogenes EES 61 by 2-fold agar dilution method using brain-heart infusion agar.

One may read the MIC as the lowest concentration found to suppress growth. A high value points to a need for much substance.

As for `C[C@@H]1COc2c(N3CCN(C)CC3)c(F)cc3c(=O)c(C(=O)O)cn1c23` [DEXTROFLOXACINE], the MIC against Acinetobacter was 9.75 µg/mL (≈ 27 µM); in the test with Escherichia coli [1] it was 9.75 µg/mL (≈ 27 µM); in the test with Escherichia coli [2], 1.21 µg/mL (≈ 3.35 µM); in the test with Klebsiella aerogenes, 9.75 µg/mL (≈ 27 µM); with Klebsiella pneumoniae it was 1.21 µg/mL (≈ 3.35 µM); against Micrococcus luteus, greater than 9.75 µg/mL. Further, the MIC in the test on Pseudomonas aeruginosa [3] is 1.21 µg/mL (≈ 3.35 µM); against Pseudomonas aeruginosa [4], 9.75 µg/mL (≈ 27 µM); in the test with Enterococcus faecium, greater than 9.75 µg/mL; in the test with Staphylococcus aureus [5], 9.75 µg/mL (≈ 27 µM); in the test with Staphylococcus aureus [6], 4.8 µg/mL (≈ 13.3 µM); in [7], 4.8 µg/mL (≈ 13.3 µM). Also, the MIC with Streptococcus pyogenes [8], in the test with Streptococcus agalactiae, with Streptococcus equinus and in the test with Streptococcus pyogenes [9] was greater than 9.75 µg/mL in each case.
Turning to `C[C@H]1COc2c(N3CCN(C)CC3)c(F)cc3c(=O)c(C(=O)O)cn1c23.C[C@H]1COc2c(N3CCN(C)CC3)c(F)cc3c(=O)c(C(=O)O)cn1c23.O` [LEVOFLOXACIN], the minimum inhibitory concentration (MIC) was 0.3 µg/mL in the test on Acinetobacter; 0.04 µg/mL with Escherichia coli [1]; 0.07 µg/mL against Escherichia coli [2]; 0.07 µg/mL against Klebsiella aerogenes; less than 0.04 µg/mL in the test with Klebsiella pneumoniae; 1.21 µg/mL in the test with Micrococcus luteus. Also, the MIC in the test on Pseudomonas aeruginosa [3] is 0.07 µg/mL; in the test with Pseudomonas aeruginosa [4], less than 0.04 µg/mL; in the test with Enterococcus faecium, 0.46 µg/mL; in the test on Staphylococcus aureus [5], 0.3 µg/mL; with Staphylococcus aureus [6] it was 0.15 µg/mL; in [7] it was 0.3 µg/mL. The MIC was found to be 0.26 µg/mL against Streptococcus pyogenes [8], 1.21 µg/mL with Streptococcus agalactiae, 1.21 µg/mL with Streptococcus equinus and 0.46 µg/mL against Streptococcus pyogenes [9].
`CC1COc2c(N3CCN(C)CC3)c(F)cc3c(=O)c(C(=O)O)cn1c23` (stereo not drawn) [OFLOXACIN]: the minimum inhibitory concentration (MIC) against Acinetobacter turned out to be 0.39 µg/mL (≈ 1.08 µM); in the test with Escherichia coli [1], 0.1 µg/mL (≈ 0.277 µM); against Escherichia coli [2], 0.05 µg/mL (≈ 0.138 µM); in the test on Klebsiella aerogenes it was 0.2 µg/mL (≈ 0.553 µM); against Klebsiella pneumoniae, 0.05 µg/mL (≈ 0.138 µM); in the test on Micrococcus luteus, 3.1 µg/mL (≈ 8.58 µM). The minimal inhibitory concentration (MIC) against Pseudomonas aeruginosa [3] was determined as 0.1 µg/mL (≈ 0.277 µM); with Pseudomonas aeruginosa [4], 0.39 µg/mL (≈ 1.08 µM); in the test with Enterococcus faecium it was 0.78 µg/mL (≈ 2.16 µM); with Staphylococcus aureus [5], 0.39 µg/mL (≈ 1.08 µM); against Staphylococcus aureus [6], 0.2 µg/mL (≈ 0.553 µM); in test [7] it was 0.39 µg/mL (≈ 1.08 µM). Also, the minimum inhibitory concentration (MIC) against Streptococcus pyogenes [8] stood at 0.39 µg/mL (≈ 1.08 µM); against Streptococcus agalactiae, 1.56 µg/mL (≈ 4.32 µM); in the test on Streptococcus equinus, 1.56 µg/mL (≈ 4.32 µM); in the test with Streptococcus pyogenes [9] it was 0.78 µg/mL (≈ 2.16 µM).
